Compound activity as filed in PubChem BioAssay.
Fh CTSL1 inh: Fasciola hepatica cathepsin L1 inhibitors, primary screen, counter-screen for PFM18AAP inhibitor project, biochemical, QFRET, fluorogenic peptide substrate; recombinant F. hepatica cathepsin L1, Z-Leu-Arg-MCA fluorescence; inhibition, % at 5.96 µM; actives 0.49% (n = 300,000); AID 1906, 2009;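 active = inhibition above the mean of all tested compounds plus 3 SD, set per screening campaign, cut at about 17% in these data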;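 also: 0% = plate median of test compound wells and 100% = 1 µM Z-Phe-Ala-diazomethylketone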
ZTA DNA inh: counter-screen for EBNA-1 inhibitors: inhibitors of Epstein-Barr virus ZTA; AID 2234; P03206; actives 0.15% (n = 320,000); ZTA-DNA binding, fluorescence polarization; inhibition, % at 11 µM; in the data active = inhibition above about 33%
Target sequence (P03206 whole entry, looked up): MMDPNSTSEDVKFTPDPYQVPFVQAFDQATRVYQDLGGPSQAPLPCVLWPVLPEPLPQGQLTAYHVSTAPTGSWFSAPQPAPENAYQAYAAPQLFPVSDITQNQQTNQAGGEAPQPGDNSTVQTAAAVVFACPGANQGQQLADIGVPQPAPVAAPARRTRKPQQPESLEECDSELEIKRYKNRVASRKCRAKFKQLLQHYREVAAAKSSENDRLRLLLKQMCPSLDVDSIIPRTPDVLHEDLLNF
EBNA-1 inh: EBNA-1 DNA-binding inhibitors, primary screen, biochemical, fluorescence polarization. inhibition, % at 14.8 µM. actives 0.34% (n = 300,000). AID 1950, 2009; in the data active = inhibition above about 28%
NS3 helicase inh: inhibitors of HCV NS3 helicase, primary screen, biochemical, Cy5 molecular beacon fluorescence | actives 0.56% (n = 290,000) | NS3 helicase DNA unwinding | Hepatitis C virus NS3 helicase | inhibition, % at 10.9 µM;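 active = inhibition above the mean of all tested compounds plus 3 SD, set per campaign, cut at about 35% in these data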;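 also: 0% = DMSO wells and 100% = thioflavine S control wells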
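assay system = NS3 helicase fragment of HCV | buffer or medium = MOPS pH 6.5, MgCl2, DTT, Tween20, BSA | timing = 60 min unwinding reaction at 25 °C after ATP addition | signal = Cy5 beacon fluorescence read at start and 1 h | read-out basis = % inhibition of unwinding | control set = low DMSO, high thioflavine S at 110 µM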
EBNA-1 confirm: EBNA-1 DNA-binding inhibitors, retest, confirmation, biochemical, fluorescence polarization, triplicate. shares compounds with EBNA-1 inh. Recombinant EBNA-1 DBD, Cy5-DNA fluorescence polarization. inhibition, % at 14.8 µM. actives 35% (n = 830). AID 2292, 2010;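 active = mean inhibition across replicates above a set limit taken from the earlier primary screen, cut at about 28% in these data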;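 also: plate controls were EBNA-1 protein with DMSO for no effect and wells lacking EBNA-1 for full effect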
ZTA DNA inh trip: EBV Zta DNA binding inhibitors, counter-screen for EBNA-1 inhibitor project, biochemical, fluorescence polarization, triplicate; Zta-ZRE DNA binding, Cy5 fluorescence polarization; AID 2328, 2010; 830 tested, under 10 active; shares compounds with EBNA-1 inh; inhibition, % at 11.1 µM;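 active = mean inhibition over triplicates above a set limit taken from the primary EBNA-1 screen, cut at about 37% in these data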;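 also: purified full length Zta protein with Cy5 labeled ZRE DNA probe; 0% = Zta with DMSO and 100% = wells lacking Zta protein; inhibitors lower polarization by freeing the labeled DNA probe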
An asterisk follows results filed as active; . = not tested or not shown. Compounds with a hit are over-represented: about 1.4% of the library has one in this group of screens.

SMILES	Fh CTSL1 inh	ZTA DNA inh	EBNA-1 inh	NS3 helicase inh	EBNA-1 confirm	ZTA DNA inh trip
COc1ccc(-c2[nH]c(-c3ccc(C)cc3)nc2SCC(=O)Nc2nccs2)cc1	-1	0	-8	6	.	.
Cc1ccc(C2CC(c3cccs3)=NN2C(=O)CSc2nc(=O)n3cc(C)ccc3n2)cc1 (centres undefined)	8	-4	42*	.	2	7
O=C(CCn1cnc2ccccc2c1=O)Nc1nc(-c2ccc(Br)cc2)cs1	-1	16	32*	-4	44*	26
Cc1ccc(NC(=O)CN2C(=O)N/C(=C/c3cc(C)n(-c4ccc(C(=O)O)cc4)c3C)C2=O)cc1	.	.	.	7	.	.
Cc1ccc(OCc2nnc(NC(=O)c3ccco3)s2)c(C)c1	2	3	46*	-4	-2	-1
Cc1ccc(NC(=O)CCn2cnc3ccccc3c2=O)cc1	-3	11	0	-2	.	.
O=C(Nc1cccc([N+](=O)[O-])c1)c1ccc2nsnc2c1	1	-3	0	6	.	.
CCc1ccc(/C=C2/C(=O)N(c3ccccc3)C(=S)N2CC(=O)OC)s1	3	8	41*	8	21	1
O=[N+]([O-])c1ccccc1NCCNc1ncc(C(F)(F)F)cc1Cl	-1	25	62*	3	53*	11
CC(=O)Nc1nnc(SCC(=O)c2ccc3c(c2)Cc2ccccc2-3)s1	-3	9	40*	5	43*	3
COc1ccc(N2CCN(C(=O)C3CCCN(c4ncnc5c4nc4n5CCCCC4)C3)CC2)cc1 (centres undefined)	0	7	-14	-17	.	.
NC(=S)Nc1ccc(Cl)cc1Cl	2	-9	12	4	.	.
Cc1ccc(C)c(NC(=O)CSc2ccc(-c3cccs3)nn2)c1	3	12	25	-1	.	.
O=C(CSc1nc(O)cc(=O)n1-c1ccccc1)NC1CCCCC1	-4	-1	-6	6	.	.
CCC(=O)Nc1cccc(-c2nc3ccc(C)cc3o2)c1	0	-20	-8	0	.	.
O=C(Cn1nc(C(=O)O)c2ccccc2c1=O)Nc1nc(-c2ccccc2)cs1	-1	-2	32*	-3	30*	1
COc1cccc(-c2cc(C(=O)Nc3cnn(Cc4ccc(F)cc4)c3)no2)c1	-3	-2	47*	2	32*	18
CC1CCN(C(=O)C(Cc2ccccc2)NS(=O)(=O)c2ccc3c(c2)oc(=O)n3C)CC1 (centres undefined)	-1	-5	-1	2	.	.
O=c1/c(=C\c2cc([N+](=O)[O-])cc([N+](=O)[O-])c2O)sc2nc3ccccc3n12	4	7	27*	17	28*	25
Cc1ccccc1CNC(=O)C1CCN(c2nnc(N3CCCC3=O)s2)CC1	3	-10	96*	-13	-8	0
CCCc1cc(=O)n2[nH]c(NCc3ccc(OC)c(OC)c3)nc2n1	-3	-24	-3	3	.	.
O=C(NC1CCN(C(=O)Nc2ccccc2Cl)CC1)c1ccco1	-2	-11	-6	-2	.	.
Cc1cccc(C)c1NC(=O)Cn1nnc(C(=O)Nc2ccc(F)cc2F)c1N	4	-6	28*	8	29*	-4
CCCCCCCCS(=O)CCC(=O)O (centres undefined)	-1	4	-4	8	.	.
COc1ccc(CN2CC(C(=O)N3CCOCC3)CC2=O)cc1 (centres undefined)	1	-3	47*	-2	-13	-26
SMILES	Fh CTSL1 inh	ZTA DNA inh	EBNA-1 inh	NS3 helicase inh	EBNA-1 confirm	ZTA DNA inh trip
CN(C)C(=O)N1CCN(S(=O)(=O)c2ccc3ccccc3c2)CC1	-2	-13	-8	-5	.	.
c1ccc(-c2nnc(-c3ccco3)o2)cc1	-1	-16	9	-1	.	.
Cc1cc(C)c2cc(C#N)c(SCC(=O)Nc3ccc4c(c3)OCO4)nc2c1	2	-2	32*	-1	50*	1
O=C(CSCc1ccc(Cl)cc1)N/N=C/c1ccc(OCC(=O)Nc2ccccc2)cc1	5	8	52*	-1	29*	1
COc1ccc(CN2C(=O)C3C4C=CC(C4)C3C2=O)cc1 (centres undefined)	3	13	0	3	.	.
Cc1nn(Cc2ccccc2)c(C)c1NC(=O)c1cc(-c2ccc3c(c2)OCO3)on1	-1	-13	42*	2	43*	4
COc1ccc(NC(=O)c2ccc(OC(=S)N(C)c3ccc(OC)cc3)cc2)cc1	6	13	34*	2	19	8
COc1ccccc1NS(=O)(=O)c1cccc(C(=O)NNC(=O)c2ccc(=O)[nH]c2)c1	.	6	.	.	.	.
Cc1ccc(-n2c(=O)c3ccc(C(=O)NCc4ccco4)cc3n(Cc3ccccc3C#N)c2=O)cc1	-2	-12	50*	11	22	12
CCc1ccc(NC(=O)CCCNC(=O)Cn2cnc3sc(C)c(C)c3c2=O)cc1	-2	10	62*	7	31*	-10
CC(=O)NC(=S)Nc1ccc(NC(=S)NC(=O)/C=C/c2ccco2)cc1	0	1	43*	12	32*	15
CC1(C)CC(=O)C(C(=O)c2ccccc2)C(=O)C1Cl (centres undefined)	-2	-11	-9	8	.	.
Cc1nc(C)c2c(=O)cc(-c3ccccc3)[nH]c2n1	5	16	5	5	.	.
Cc1ccccc1NC(=O)Cc1nc(COC(=O)c2cc(Br)ccc2O)cs1	.	7	.	.	.	.
O=C(CCCCCn1c(=S)[nH]c2cc3c(cc2c1=O)OCO3)N1CCN(Cc2ccccc2)CC1	2	-1	37*	-6	69*	-3
Cc1cccc(OCC(=O)N/N=C\C=C\c2ccc3c(c2)OCO3)c1C	0	-7	59*	2	80*	-1
COc1ccccc1-c1cc(C(F)(F)F)nc(NCc2ccco2)n1	-1	26	40*	6	0	3
Cc1nn(-c2ccccc2)c(N)c1N=Nc1cccc(S(=O)(=O)N2CCOCC2)c1	0	14	-6	-3	.	.
CC1(C)SCC(C(=O)O)NC1=O (centres undefined)	-3	12	11	-5	.	.
O=C(CCc1nc2sc3c(c2c(=O)[nH]1)CCCC3)Nc1ccccc1Cl	1	7	39*	.	8	-2
Cc1ccc(C)c(N(CC(=O)Nc2ccc(-c3nc4ccc(C)cc4s3)cc2)S(C)(=O)=O)c1	2	9	36*	-3	3	-10
Cc1csc(NC(=O)CSc2nc3sc(C)c(C)c3c(=O)[nH]2)n1	4	4	53*	-8	-2	-13
COc1ccc(C(=O)N/C(=C\c2cc(OC)c(OC)cc2[N+](=O)[O-])C(=O)NCCO)cc1	-1	12	8	-4	.	.
COc1ccc(N2CCN(C(=S)Nc3ccc(F)cc3)CC2)cc1	0	-17	34*	6	25	7
